TRPC4 PAM: TRPC4 (mouse) allosteric potentiation | actives 0.42% (n = 310,000) | B-score at 10 µM | Q9QUQ5 | HEK293 TRPC4beta/mu-opioid, DAMGO EC20, Fluo-4 Ca2+ flux; hits give high values;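 active = B-score of calcium response area above 5 SD of library B-scores, with initial fluorescence ratio within 5 SD of library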;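 note: B-score of integrated fluorescence ratio over time as area under calcium response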
Target sequence (Q9QUQ5 whole entry, looked up): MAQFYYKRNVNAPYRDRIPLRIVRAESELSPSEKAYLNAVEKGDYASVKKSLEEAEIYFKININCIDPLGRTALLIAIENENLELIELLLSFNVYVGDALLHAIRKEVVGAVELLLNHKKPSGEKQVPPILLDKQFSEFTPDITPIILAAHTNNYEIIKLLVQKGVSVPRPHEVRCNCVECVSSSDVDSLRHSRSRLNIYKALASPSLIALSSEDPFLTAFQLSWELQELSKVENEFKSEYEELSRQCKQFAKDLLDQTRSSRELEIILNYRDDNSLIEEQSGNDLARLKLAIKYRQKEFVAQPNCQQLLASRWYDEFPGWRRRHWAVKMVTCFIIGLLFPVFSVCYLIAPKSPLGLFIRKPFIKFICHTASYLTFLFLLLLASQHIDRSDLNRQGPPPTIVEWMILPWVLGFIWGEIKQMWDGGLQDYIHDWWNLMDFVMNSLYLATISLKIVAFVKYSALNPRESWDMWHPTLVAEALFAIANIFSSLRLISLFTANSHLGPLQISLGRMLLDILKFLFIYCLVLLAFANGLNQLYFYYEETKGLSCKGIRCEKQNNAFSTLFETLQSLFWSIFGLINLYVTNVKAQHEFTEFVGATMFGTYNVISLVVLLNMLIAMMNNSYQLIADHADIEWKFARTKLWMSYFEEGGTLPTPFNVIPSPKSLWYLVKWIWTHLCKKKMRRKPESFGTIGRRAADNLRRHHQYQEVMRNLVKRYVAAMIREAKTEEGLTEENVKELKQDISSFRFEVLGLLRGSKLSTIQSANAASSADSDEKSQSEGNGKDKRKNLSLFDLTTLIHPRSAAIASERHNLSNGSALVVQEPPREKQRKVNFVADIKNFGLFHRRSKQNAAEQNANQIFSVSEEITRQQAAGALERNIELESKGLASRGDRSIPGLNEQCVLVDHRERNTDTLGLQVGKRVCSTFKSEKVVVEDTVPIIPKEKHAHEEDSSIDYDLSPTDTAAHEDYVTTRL
TRPC4 agonist: activators of mouse TRPC4 channel; AID 2237; Q9QUQ5; HEK293 TRPC4beta/mu-opioid, Fluo4 calcium fluorescence; hits give high values; actives 0.49% (n = 310,000); B-score at 10 µM;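 active = B-score above 5 SD of library B-scores, and initial fluorescence ratio not above library mean plus 5 SD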;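 note: positive B-score marks a calcium rise read as TRPC4 activation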
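Assay system: HEK293 stable line with TRPC4beta plus mu-opioid receptor. Times: dye 45 min RT, read 110 s. Measured by: kinetic Fluo4 calcium fluorescence. Measure: B score of integrated ratio. Controls: assay buffer as low control, maximal DAMGO as high control.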
TRPC6 activator: activators of mouse TRPC6 channel; Q61143; HEK293-TRPC6 membrane potential dye fluorescence; hits give high values; B-score at 10 µM; actives 0.13% (n = 310,000);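 active = B-score of the integrated fluorescence ratio above library mean plus 3 SD, and starting fluorescence ratio within library mean plus 5 SD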;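 note: higher score means more depolarization so channel activation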
TRPC4 block: blocks the mouse TRPC4 cation channel; Q9QUQ5; HEK293 TRPC4beta/mu-opioid, DAMGO-evoked Fluo4 calcium flux; hits give low values; B-score at 10 µM; actives 0.39% (n = 300,000); AID 2247;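 active = B-score over 3 SD under the library average, no early fluorescence shift, positive overall ratio signal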
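System: stable TRPC4beta/mu-opioid receptor HEK293 cells; Dosing: single-point compound dosing; Measured by: Fluo4 Ca2+ flux fluorescence; Read-out basis: per-well B score of integrated baseline-normalized Fluo4 ratio.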
TRPC6 inh: inhibitors of mouse TRPC6 channel | HEK293-TRPC6, membrane potential dye, ACh-evoked depolarization; hits give low values | actives 1.1% (n = 310,000) | AID 2553 | Q61143 | B-score at 10 µM;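 active = B-score under library mean minus 3 SD, initial fluorescence not abnormally high, positive integrated signal ratio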;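 note: B-score derived from integrated fluorescence ratio over the kinetic read; more negative B-score means stronger inhibition of depolarization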
TRPC4 spec 2: second selectivity test of TRPC6 inhibitors: effect on mouse TRPC4; actives 42% (n = 920); shares compounds with TRPC6 inh; HEK293 TRPC4/MOR, membrane potential dye fluorescence; channel activated by saturating DAMGO dose; inhibition, % at 10 µM;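 active = compounds whose fluorescence signal differed from control wells by over 3 SD, either direction, in both duplicate plates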
TRPC4 spec: selectivity of TRPC6 inhibitors: effect on mouse TRPC4; HEK293 TRPC4/mu-opioid, membrane potential fluorescence; AID 2777; activity change, negative = inhibition, % at 10 µM; actives 61% (n = 920); shares compounds with TRPC6 inh;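 active = rise or fall in signal beyond 3 SD of buffer-only wells in both replicate plates, either sign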;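 note: integrated kinetic ratio of fluorescence range over baseline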
HEK293 MPD ctr 2-1: second counter-screen for TRPC6 inhibitors: parental HEK293 cells | shares compounds with TRPC6 inh | parental HEK293 membrane potential dye fluorescence; maximal acetylcholine challenge after compound addition | signal change vs control, % at 10 µM | actives 31% (n = 920);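 active = membrane potential signal moving either way by over 3 SD of the maximum-effect control, in both duplicate plates, meaning non-specific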
HEK293 MPD ctr-1: parental HEK293 nonspecific activity of TRPC6 inhibitors; actives 60% (n = 920); AID 2780; membrane potential signal change, % at 10 µM; shares compounds with TRPC6 inh; parental HEK293 membrane potential dye fluorescence;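 active = membrane potential signal shifting up or down by more than 3 SD of buffer-only wells, on both duplicate plates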
HEK293 MPD ctr-2: counter-screen for TRPC6 modulators: effect in parental HEK293 cells; shares compounds with TRPC6 inh; membrane potential dye fluorescence; membrane potential signal change, % at 10 µM; actives 51% (n = 2,400); AID 488924;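 active = membrane potential signal moves up or down beyond 5 SD from buffer-only wells, on both duplicate plates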
HEK293 MPD ctr 2-2: parental HEK293 nonspecific activity of TRPC6 modulators, second screen. inhibition, % at 10 µM. AID 488926. actives 14% (n = 2,400). shares compounds with TRPC6 inh. membrane potential dye fluorescence; after compound, maximal acetylcholine stimulation;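 active = membrane potential signal drops by more than 5 SD from the mean control signal, in both duplicate plates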;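 note: plate controls were acetylcholine ECmax control wells for no effect and buffer only wells for full effect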
TRPC4/MOR mod: selectivity of TRPC6 modulators against mouse TRPC4. shares compounds with TRPC6 inh. HEK293 TRPC4/mu-opioid, membrane potential fluorescence. percent change from control (negative = decrease, positive = increase), % at 10 µM. actives 69% (n = 2,400). AID 488927;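 active = membrane potential signal moved up or down beyond 5 SD of buffer control wells, in both duplicate plates, actives on both sides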;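 note: plate controls were assay buffer wells for no effect and DAMGO maximal-effect wells for full effect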
TRPC4 ctr inh 2: second selectivity test of TRPC6 modulators against mouse TRPC4. shares compounds with TRPC6 inh. HEK293 TRPC4/mu-opioid, membrane potential dye fluorescence; stimulated with maximal-effect DAMGO. inhibition, % at 10 µM. actives 55% (n = 2,400);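 active = drop in membrane potential signal beyond 5 SD of the control wells in both duplicate plates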;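 note: TRPC4 counter screen for TRPC6 hits run under conditions tuned for TRPC6 not TRPC4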
TRPC6 block conf: confirmation of mouse TRPC6 inhibitors. shares compounds with TRPC6 inh. HEK293-TRPC6, membrane potential dye, ACh-evoked depolarization. inhibition, % at 10 µM. actives 43% (n = 3,300);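 active = fluorescence ratio falls more than 5 SD below the full-stimulation control mean, in both duplicate runs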;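 note: integrated fluorescence ratio of peak minus minimum over baseline after agonist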
TRPC6 act confirm: mouse TRPC6 activator confirmation; HEK293-TRPC6 membrane potential dye fluorescence, FDSS; AID 488961; activation, % at 10 µM; shares compounds with TRPC6 inh; actives 11% (n = 2,800);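 active = ratio signal rise beyond 5 SD above unstimulated control wells' mean, seen in both duplicate runs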;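 note: plate controls were buffer EC0 wells for no effect and acetylcholine ECmax response for full effect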
Starred values were filed as active, the others as inactive; i = inactive; . = no result shown. Only some compounds are listed: those with a hit (about 2.3% of all), similar ones and a draw of the others.

SMILES	TRPC4 PAM	TRPC4 agonist	TRPC6 activator	TRPC4 block	TRPC6 inh	HEK293 MPD ctr-2	HEK293 MPD ctr 2-2	TRPC4/MOR mod	TRPC4 ctr inh 2	TRPC6 block conf	TRPC6 act confirm	others
CCNC(=S)N(CCc1c(C)[nH]c2ccc(Cl)cc12)Cc1cccnc1	i	i	i	i	-5.8*	i	i	i	i	i	i
Fc1ccc2[nH]c3c(c2c1)CN(C(=S)NCc1ccccc1)CC3	i	i	i	i	-12*	.	.	.	.	127%*	.	TRPC4 spec 2=i;TRPC4 spec=-13%*;HEK293 MPD ctr 2-1=i;HEK293 MPD ctr-1=i
COc1ccc(CCCc2nnc(SCC(=O)NN)o2)c(C)c1	i	i	i	i	i	.	.	.	.	.	.
C=CCOC(=O)C1=C(C)N(C)C(=O)NC1c1cc2c(cc1Br)OCO2 (stereo not given)	i	i	i	i	-5.4*	i	i	i	i	i	i
Cc1cc(-c2nnc(SCC(=O)Nc3ccccc3C(F)(F)F)o2)c(C)n1-c1ccccc1	i	i	i	i	i	.	.	.	.	.	.
Cn1cc(CN2CCC(n3nccc3NC(=O)c3ccccc3Cl)CC2)c2ccccc21	i	i	i	i	-5.6*	i	i	i	70%*	i	i
Cc1cc(NCCCn2ccnc2)n2nc(-c3ccc(Cl)cc3)cc2n1	i	i	i	i	-11*	i	100%*	20%*	54%*	54%*	i
O=c1[nH]c(SCc2ccccc2Cl)nc2c1CCC2	i	i	i	i	i	.	.	.	.	.	.
CCOC(=O)c1ccc(NC(=O)Oc2cc(C)c(Cl)cc2C(C)C)cc1	i	i	i	i	-9.9*	126%*	i	13%*	31%*	i	i
FC(F)(F)c1ccc(C2NCCc3sccc32)cc1 (stereo not given)	i	i	i	i	i	.	.	.	.	.	.
CCOc1ccc(NC(=O)N(CCN2CCOCC2)Cc2ccc3c(c2)CCCN3CC)cc1	i	i	i	i	i	.	.	.	.	.	.
Cc1ccc(-c2nnn(CC(=O)N(CCN3CCOCC3)C(C(=O)NC(C)(C)C)c3ccc(C)o3)n2)cc1 (stereo not given)	i	i	i	i	i	.	.	.	.	.	.
CN(C)CC/C=C1/c2ccccc2Sc2c(O)cc(Cl)cc21	i	i	i	i	i	.	.	.	.	.	.
O=[N+]([O-])c1nn(-c2ccc3c(c2)OCCO3)n(O)c1=NC1CCN(Cc2ccccc2)CC1	i	i	i	i	-8.6*	.	.	.	.	i	i	TRPC4 spec 2=i;TRPC4 spec=i;HEK293 MPD ctr 2-1=i;HEK293 MPD ctr-1=i
Cc1ccc(S(=O)(=O)CC(=O)N2CC(C)OC(C)C2)cc1 (stereo not given)	i	i	i	i	i	.	.	.	.	.	.
Cc1ccc(NC(=O)c2cc(-c3cccs3)nc3ccccc23)nc1	i	i	i	i	-6.4*	i	i	i	39%*	i	i
CCOc1ccc(OCc2ccc(C(=O)OCc3ccccn3)o2)cc1	i	i	i	i	-6*	i	i	11%*	i	i	i
COc1ccc(CCNCc2ccc(OCc3ccc(Cl)nc3)c(OC)c2)cc1OC	i	i	i	i	-6*	i	i	i	72%*	44%*	i
O=C(CNC(=O)c1cccs1)NCC(=O)OCc1ccc(F)cc1	i	i	i	i	i	.	.	.	.	.	.
CCOc1cc(/C=N/N=C/c2ccc(O)c(OCC)c2)ccc1O	i	i	i	i	i	.	.	.	.	.	.
S=C1N(c2ccccc2)C(c2ccc(Br)cc2)N2CCCN12 (stereo not given)	i	i	i	i	-10*	.	.	.	.	68%*	i	TRPC4 spec 2=i;TRPC4 spec=i;HEK293 MPD ctr 2-1=18%*;HEK293 MPD ctr-1=i
CCOC(=O)c1c(CN2CCOCC2)n(-c2ccccc2)c2cc(Br)c(O)c(CN(C)C)c12	i	i	i	i	i	.	.	.	.	.	.
Cc1ccc(S(=O)(=O)N(CC(=O)Nc2ccc(C(N)=O)cc2)C(=O)N2CCN(C)CC2)cc1	i	i	i	i	i	.	.	.	.	.	.
COc1cc(OC)cc(OC(=O)C2CCN(C(=O)c3ccc(F)cc3)CC2)c1	i	i	i	i	i	.	.	.	.	.	.
Cc1ccc(C(C)C)c(OCC(=O)Nc2ccc3c(c2)nc(CCN2CCCCC2)n3C)c1	i	i	i	i	-6*	i	i	i	78%*	57%*	.
N=c1c2c(-c3ccccc3)c(-c3ccccc3)n(Cc3ccco3)c2ncn1CCCO	i	i	i	i	-5.1*	150%*	i	20%*	76%*	i	.
Cc1oc(-c2ccc(Cl)cc2)nc1CN1CCCC(C(=O)NCc2ccco2)C1 (stereo not given)	i	i	16*	i	-6.7*	114%*	i	20%*	51%*	47%*	92%*
Cc1c(O)c(CN2CCCCC2)cc2c3c(c(=O)oc12)CCC3	i	i	i	i	-10*	-243%*	i	-39%*	i	44%*	i
CC(=O)CSc1nnc(-c2ccco2)n1-c1ccccc1	i	i	i	i	i	.	.	.	.	.	.

Compound activity: PubChem BioAssay, Johns Hopkins Ion Channel Center
